From PubChem
KCNQ1 inh – inhibitors of human KCNQ1 channel, primary screen, cell-based, thallium flux, high-throughput; AID 2642, 2010; hit rate 1.3% among 310,000; B-score at 10 µM; Potassium voltage-gated channel subfamily KQT member 1 (Homo sapiens), P51787; CHO-K1 KCNQ1, FluxOR thallium flux fluorescence; hits give high values;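 active = compounds whose thallium flux B-score, printed positive for inhibition, exceeds three library SD while starting fluorescence stays within three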;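 note: channel opened by potassium depolarization with thallium stimulus after 20 min compound exposure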
hERG protect – hERG rescue from dofetilide block, primary screen, cell-based, CHO-hERG, FluxOR thallium flux, dofetilide IC70; Voltage-gated inwardly rectifying potassium channel KCNH2 (Homo sapiens), Q12809; dofetilide IC70 present; activation (rescue from dofetilide block), less the hit threshold, % at 10 µM; hit rate 0.51% among 310,000;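 active = activation above the mean of controls blocked by dofetilide plus 5 SD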;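 note: thallium influx through hERG after potassium depolarization seen as dye fluorescence rise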
KCNK3 inh – human KCNK3 channel inhibitors, primary screen, CHO cells, FluxOR thallium flux, B-score | FluxOR fluorescence; hits give low values | Potassium channel subfamily K member 3 (Homo sapiens), O14649 | B-score at 10 µM | hit rate 0.84% among 340,000;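 active = B-score under library mean minus 4 SD, starting fluorescence ratio at most library mean plus 5 SD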;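 note: more negative B-score means stronger inhibition of thallium flux through KCNK3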
KCNQ1 act – potentiators or activators of KCNQ1 channel, primary screen, cell-based, thallium flux, high-throughput; Potassium voltage-gated channel subfamily KQT member 1 (Homo sapiens), P51787; AID 2648, 2010; CHO-K1 KCNQ1, thallium flux FluxOR fluorescence; hits give high values; B-score at 10 µM; hit rate 0.35% among 310,000;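 active = fluorescence ratio B-score, a plate-corrected score, at least three library SD, with initial intensity B-score within 5 SD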
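assay system = CHO-K1 cells stably expressing KCNQ1 | medium = assay buffer, equal DMSO in all wells | timing = 37 °C overnight plating, 90-min dark dye load, 20-min compound pretreatment | measured by = kinetic FluxOR thallium fluorescence, 10-s 1-Hz baseline, 110-s post-stimulus read | measure = fluorescence change relative to baseline, converted to B score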
KCC2 mod – KCC2 cotransporter modulators, thallium flux, primary screen, cell-based, HEK293 KCC2, FluoZin-2 fluorescence, MLSMR; Solute carrier family 12 member 5 (Homo sapiens), Q9H2X9; KCC2 cells, thallium flux FluoZin-2 fluorescence; B-score of Tl+ flux slope (higher = more flux/activation; lower = inhibition) at 10 µM; hit rate 2.2% among 190,000; AID 1456, 2008;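 active = thallium flux slope and its plate-corrected score both differing from the plate sample mean at a set confidence after two filtering rounds, in either direction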;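 note: slope of fluorescence scaled to starting intensity during 10 to 20 s after thallium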
Target sequence (Q9H2X9 whole entry, looked up): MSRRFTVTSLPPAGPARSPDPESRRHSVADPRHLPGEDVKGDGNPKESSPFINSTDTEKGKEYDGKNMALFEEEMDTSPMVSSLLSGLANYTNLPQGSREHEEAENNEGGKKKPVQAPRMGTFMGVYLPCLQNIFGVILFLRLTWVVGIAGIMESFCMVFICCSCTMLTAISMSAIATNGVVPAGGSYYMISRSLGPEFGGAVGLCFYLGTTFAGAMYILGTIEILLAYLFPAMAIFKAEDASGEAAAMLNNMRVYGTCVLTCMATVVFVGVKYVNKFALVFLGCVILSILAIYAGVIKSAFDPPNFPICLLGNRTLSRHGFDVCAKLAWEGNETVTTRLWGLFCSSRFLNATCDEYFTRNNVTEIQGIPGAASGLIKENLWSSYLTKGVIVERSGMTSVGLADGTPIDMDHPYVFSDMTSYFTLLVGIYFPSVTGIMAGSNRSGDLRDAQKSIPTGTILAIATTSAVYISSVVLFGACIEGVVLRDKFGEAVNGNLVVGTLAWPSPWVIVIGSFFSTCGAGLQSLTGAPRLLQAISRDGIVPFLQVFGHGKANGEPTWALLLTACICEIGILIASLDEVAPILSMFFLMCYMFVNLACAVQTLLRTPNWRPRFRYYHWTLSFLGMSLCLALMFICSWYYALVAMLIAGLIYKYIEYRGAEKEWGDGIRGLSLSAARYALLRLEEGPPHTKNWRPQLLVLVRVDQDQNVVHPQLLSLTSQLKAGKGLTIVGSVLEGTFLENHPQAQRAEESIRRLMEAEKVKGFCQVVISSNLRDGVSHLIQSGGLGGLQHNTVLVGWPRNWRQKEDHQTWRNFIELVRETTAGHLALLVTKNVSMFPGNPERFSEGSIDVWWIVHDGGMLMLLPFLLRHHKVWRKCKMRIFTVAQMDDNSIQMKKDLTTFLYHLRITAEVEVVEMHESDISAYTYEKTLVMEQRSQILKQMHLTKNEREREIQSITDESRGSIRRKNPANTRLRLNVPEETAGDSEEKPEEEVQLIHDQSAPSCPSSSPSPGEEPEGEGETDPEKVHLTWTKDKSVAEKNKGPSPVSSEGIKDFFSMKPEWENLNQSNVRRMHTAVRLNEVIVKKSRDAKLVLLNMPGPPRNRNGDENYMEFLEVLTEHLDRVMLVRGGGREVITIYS
KCNK9 block – KCNK9 potassium channel inhibitors, primary screen, HEK293 cells, thallium flux | Potassium channel subfamily K member 9 (Homo sapiens), Q9NPC2 | FluxOR thallium flux fluorescence; hits give low values | B-score at 10 µM | hit rate 1.2% among 310,000 | AID 488922, 2010;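 active = ratio B-score over 3 SD below the library mean, with starting fluorescence within 5 SD of its mean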;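 note: negative B-score means less thallium flux so channel inhibition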
KCNK9 inh conf – KCNK9 potassium channel inhibitors, confirmation, HEK293 cells, thallium flux, duplicate | shares compounds with KCNK9 block | FluxOR thallium flux fluorescence | inhibition, % at 10 µM | hit rate 43% among 4,900 | AID 492992, 2010;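 active = thallium signal inhibited by more than 5 SD of the compound-free buffer control wells, on both duplicate plates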
Kir21 sel – mouse Kir2.1 channel inhibition, confirmation, selectivity assay for KCNK9 modulator project, cell-based, HEK293, thallium flux. AID 492993, 2010. inhibition, % at 10 µM. Kir2.1 cells, FluxOR thallium flux fluorescence. hit rate 4% among 4,900. shares compounds with KCNK9 block;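 active = thallium signal drop more than 5 SD beyond the mean of the no-compound control wells, seen in both duplicate plates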;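 note: signal is fluorescence rise after thallium addition divided by baseline fluorescence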
KCNK9 uninduced – thallium flux in non-induced HEK293 cells, confirmation, counter-screen for KCNK9 inhibitor project, cell-based, second counter screen, non-induced KCNK9-HEK293; shares compounds with KCNK9 block; hit rate 40% among 4,900; inhibition, % at 10 µM; FluxOR thallium flux;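 active = thallium signal drop beyond 5 SD of the untreated control mean, on both duplicate plates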
Numbers stand for hits; 0 = inactive; - = no result shown. Only some compounds are listed: those with a hit (about 4.1% of all), similar ones and a draw of the others.

SMILES	KCNQ1 inh	hERG protect	KCNK3 inh	KCNQ1 act	KCC2 mod	KCNK9 block	KCNK9 inh conf	Kir21 sel	KCNK9 uninduced
Cc1nc(SCc2ccc(C(=O)O)cc2)c2c(C)c(C)sc2n1	0	0	0	0	0	0	0	0	0
Cc1onc(-c2ccccc2Cl)c1C(=O)NCc1ccccn1	0	0	0	0	0	0	-	-	-
CSCCC(NS(=O)(=O)c1ccccc1F)C(=O)Nc1cccc(C)n1 (stereo not drawn)	0	0	0	0	-	0	-	-	-
CCOc1ccccc1C(=O)Oc1cc(C)[nH]c(=O)c1[N+](=O)[O-]	0	0	0	0	-	0	-	-	-
O=[N+]([O-])c1ccc(Cl)cc1CNc1ccc(F)c(F)c1	0	0	0	0	0	-8.5	33%	0	27%
CCCc1sc(N/N=C/c2ccccn2)nc1-c1ccc(F)cc1	0	0	0	0	-	0	-	-	-
CN1CN(C)C(c2ccncc2)=C1c1ccncc1	0	0	0	0	0	0	-	-	-
CCCCOC(=O)C1=C(C)NC(=O)NC1c1ccccc1 (stereo not drawn)	0	0	0	0	-	0	-	-	-
CCn1c(=NC(=O)CSC(C)=O)sc2cc(OC)ccc21	0	0	0	0	0	-14	60%	0	32%
COc1ccccc1CN1CCN(Cc2nc(Cc3ccccc3)no2)CC1	0	0	0	0	0	0	0	0	0
Cn1c(=O)c2nc(NCc3ccccc3)sc2n(C)c1=O	-	-	0	-	-	-	-	-	-
CC(C)(C)C(=O)Nc1nc2c(s1)CN(Cc1ccccc1)CC2	0	0	0	0	0	0	-	-	-
CCCCNC(=O)c1onc(CSc2ccccn2)c1C(=O)NCCCC	0	0	0	0	-	0	-	-	-
Cc1ccc(C)c(NC(=O)CN(C)C(=O)CC2OC(=O)c3ccccc32)c1 (stereo not drawn)	-	-	0	-	-	-	-	-	-
COC(=O)N/N=C\c1c(C)[nH]n(-c2ccccc2)c1=O	0	0	0	0	0	0	-	-	-
CCc1ccccc1NC(=O)c1ccc(-n2c(C)ccc2C)cc1	0	0	0	0	-	-8.5	32%	0	0
CCOc1ccccc1N1CCN(C/C=C/c2ccc(N(C)C)cc2)CC1	0	0	0	0	0	0	0	0	0
C/C(=N\NC(=O)c1ccoc1C)c1ccc(Cl)s1	0	0	0	0	-	0	-	-	-
O=C(COc1ccccc1)Nc1ccncc1Cl	0	0	0	0	-	0	-	-	-
COc1ccc(NC(=O)CCC(=O)c2cccs2)c(OC)c1	0	0	0	0	-	0	-	-	-
COc1ccc(C#Cc2ccc3c(=O)c4ccccc4n(C)c3c2)cc1	0	0	0	0	-	0	0	0	0
O=C(CCn1c(=O)c2sccc2n(CC(=O)OCc2ccccc2)c1=O)NCc1ccco1	0	0	0	0	-	0	-	-	-
Cc1cc(C)cc(CC(Cc2nc3ccccc3[nH]2)c2nc3ccccc3[nH]2)c1 (stereo not drawn)	12	0	0	0	-	-8.1	29.0%	0	37.0%
Cc1cccc(N2CCN(C(=O)CCCCCn3c(=S)[nH]c4ccc(N5CCOCC5)cc4c3=O)CC2)c1C	0	0	0	0	-	0	-	-	-
COc1ccccc1NC(=O)c1ccc(NC(=O)COC(=O)c2cccnc2Cl)cc1	-	-	0	-	-	-	-	-	-
SMILES	KCNQ1 inh	hERG protect	KCNK3 inh	KCNQ1 act	KCC2 mod	KCNK9 block	KCNK9 inh conf	Kir21 sel	KCNK9 uninduced
COc1ccc(C2CC2/C(C)=N/OC(=O)c2cccs2)cc1 (stereo not drawn)	0	0	0	0	0	0	-	-	-
CC1CC(C)CN(C(=O)COC(=O)COc2ccc(C#N)cc2)C1 (stereo not drawn)	-	-	0	-	-	-	-	-	-
CC(C)(C)n1nnnc1C(c1cccnc1)N(Cc1ccccc1)Cc1cccs1 (stereo not drawn)	0	0	0	0	0	-12.7	45.5%	0	52.5%
O=C(Nc1ccc(CN2CCCCC2)cc1)c1cc(Br)ccc1Cl	0	0	0	0	0	-8.5	30%	0	37%
CCOC(=O)c1cc(-c2ccc(OC)cc2F)nc2c1c(C)nn2CCC#N	6	0	0	0	0	-11	54%	0	34%
Cc1ccc(S(=O)(=O)N(CC2CO2)c2cc(Cl)ccc2Cl)cc1 (stereo not drawn)	0	0	0	0	-	0	-	-	-
O=S(=O)(Nc1nc2ccccc2nc1N1CCc2ccccc2C1)c1ccc(Cl)cc1	0	0	0	0	0	-12.3	46.0%	0	0
CCSc1nnc(-c2ccc(Cl)cc2)c2ccccc12	0	0	0	0	0	0	-	-	-
Cc1ccc(-c2noc(CSc3nnc(Cc4ccccc4)n3-c3cccc(C)c3)n2)cc1	0	0	0	0	0	-9.86	0	0	30.0%
Cc1ccc(NC(=O)c2ccc(C)cc2)cc1	0	0	0	0	-	0	-	-	-
CCOc1ccccc1N=C1SCC(C)N1C(=O)C1CCN(c2ncnc3sc(C)c(C)c23)CC1 (stereo not drawn)	-	-	0	-	-	-	-	-	-
Cc1cc(OCC(=O)NNC(=O)CCc2ccccc2)ccc1Br	0	0	0	0	-	0	-	-	-
COc1ccc2oc(C(=O)N(C)CCOc3ccc(Cl)cc3)c(C)c2c1	0	0	0	0	-	0	0	0	0
CCOC(=O)c1c(C)[nH]c(C(=O)OCC(=O)Nc2cc(C)nn2-c2ccccc2)c1C	0	0	0	0	-	0	-	-	-
Cc1ccc(C(=O)NCCSc2ccc(Cl)cc2)cc1S(=O)(=O)Nc1ccccc1	0	0	0	0	0	0	0	0	0
COC(=O)C1=C(C(=O)OC)[C@]2([C@H]3CCCCN[C@@H](Cc4ccccc4)C(=O)N3Cc3ccccc3)C=C[C@H]1O2	-	-	0	-	-	-	-	-	-
